# Test system: U2OS
# Assay: Multiplex assay against U2OS
# Type: toxicity, cell-based
# Details: human
# Outline: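 Imaging took place on a CQ1 microscope at 37°C and 5% CO2 once compound had been added to live cells stained at seeding with Hoechst33342, BioTracker Green Microtubule Cytoskeleton Dye, MitoTracker Red and Annexin V Alexa Fluor 680. CellPathfinder machine-learning gating classed cells as Hoechst high-intensity objects or normal cells, classed normal cells as having healthy, pyknosed or fragmented nuclei, and classed pyknosed cells as mitotic or apoptotic. Tubulin, mitochondrial-mass and membrane-permeability phenotypes are per cents of the healthy-nucleus cells.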
# [1] = 12 h, 1 µM, compound concentration 1 uM, replicate 1
# [2] = 12 h, 1 µM, compound concentration 1 uM, replicate 2
# [3] = 12 h, 10 µM, compound concentration 10 uM, replicate 1
# [4] = 12 h, 10 µM, compound concentration 10 uM, replicate 2
# [5] = 24 h, 1 µM, compound concentration 1 uM, replicate 1
# [6] = 24 h, 1 µM, compound concentration 1 uM, replicate 2
# [7] = 24 h, 10 µM, compound concentration 10 uM, replicate 1
# [8] = 24 h, 10 µM, compound concentration 10 uM, replicate 2
# [9] = 48 h, 1 µM, compound concentration 1 uM, replicate 1
# [10] = 48 h, 1 µM, compound concentration 1 uM, replicate 2
# [11] = 48 h, 10 µM, compound concentration 10 uM, replicate 1
# [12] = 48 h, 10 µM, compound concentration 10 uM, replicate 2
smiles,measurement,setting,value
Cl.NCCc1ccc(O)c(O)c1 [DOPAMINE HYDROCHLORIDE],Population Apoptotic (%),[1],100%
same,Population Fragmented Nuclei (%),[1],23%
same,Population Healthy Nuclei (%),[1],67%
same,Population Hoechst High Intensity Objects (%),[1],3%
same,Population Membrane Permeable-Phenotype (%),[1],5%
same,Population Mitochondria Different-Phenotype (%),[1],1%
same,Population Mitotic Cells (%),[1],0%
same,Population Normal (%),[1],96%
same,Population Pyknosed Nuclei (%),[1],9%
same,Population Tubulin-Different-Phenotype (%),[1],2%
same,Total Cell Count,[1],237
same,Population Apoptotic (%),[2],83%
same,Population Fragmented Nuclei (%),[2],15%
same,Population Healthy Nuclei (%),[2],72%
same,Population Hoechst High Intensity Objects (%),[2],1%
same,Population Membrane Permeable-Phenotype (%),[2],8%
same,Population Mitochondria Different-Phenotype (%),[2],2%
same,Population Mitotic Cells (%),[2],16%
same,Population Normal (%),[2],98%
same,Population Pyknosed Nuclei (%),[2],11%
same,Population Tubulin-Different-Phenotype (%),[2],5%
same,Total Cell Count,[2],104
same,Population Apoptotic (%),[3],80%
same,Population Fragmented Nuclei (%),[3],21%
same,Population Healthy Nuclei (%),[3],65%
same,Population Hoechst High Intensity Objects (%),[3],3%
same,Population Membrane Permeable-Phenotype (%),[3],2%
same,Population Mitochondria Different-Phenotype (%),[3],1%
same,Population Mitotic Cells (%),[3],20%
same,Population Normal (%),[3],96%
same,Population Pyknosed Nuclei (%),[3],12%
same,Population Tubulin-Different-Phenotype (%),[3],1%
same,Total Cell Count,[3],204
same,Population Apoptotic (%),[4],75%
same,Population Fragmented Nuclei (%),[4],18%
same,Population Healthy Nuclei (%),[4],76%
same,Population Hoechst High Intensity Objects (%),[4],0%
same,Population Membrane Permeable-Phenotype (%),[4],4%
same,Population Mitotic Cells (%),[4],25%
same,Population Normal (%),[4],100%
same,Population Pyknosed Nuclei (%),[4],4%
same,Total Cell Count,[4],95
same,Population Apoptotic (%),[5],90%
same,Population Fragmented Nuclei (%),[5],18%
same,Population Healthy Nuclei (%),[5],69%
same,Population Hoechst High Intensity Objects (%),[5],4%
same,Population Membrane Permeable-Phenotype (%),[5],7%
same,Population Mitochondria Different-Phenotype (%),[5],2%
same,Population Mitotic Cells (%),[5],10%
same,Population Normal (%),[5],95%
same,Population Pyknosed Nuclei (%),[5],11%
same,Population Tubulin-Different-Phenotype (%),[5],5%
same,Total Cell Count,[5],263
same,Population Apoptotic (%),[6],80%
same,Population Fragmented Nuclei (%),[6],14%
same,Population Healthy Nuclei (%),[6],77%
same,Population Hoechst High Intensity Objects (%),[6],1%
same,Population Membrane Permeable-Phenotype (%),[6],4%
same,Population Mitochondria Different-Phenotype (%),[6],1%
same,Population Mitotic Cells (%),[6],20%
same,Population Normal (%),[6],98%
same,Population Pyknosed Nuclei (%),[6],7%
same,Population Tubulin-Different-Phenotype (%),[6],2%
same,Total Cell Count,[6],132
same,Population Apoptotic (%),[7],92%
same,Population Fragmented Nuclei (%),[7],18%
same,Population Healthy Nuclei (%),[7],70%
same,Population Hoechst High Intensity Objects (%),[7],2%
same,Population Membrane Permeable-Phenotype (%),[7],4%
same,Population Mitochondria Different-Phenotype (%),[7],0%
same,Population Mitotic Cells (%),[7],8%
same,Population Normal (%),[7],97%
same,Population Pyknosed Nuclei (%),[7],10%
same,Population Tubulin-Different-Phenotype (%),[7],1%
same,Total Cell Count,[7],245
same,Population Apoptotic (%),[8],87%
same,Population Fragmented Nuclei (%),[8],15%
same,Population Healthy Nuclei (%),[8],77%
same,Population Hoechst High Intensity Objects (%),[8],0%
same,Population Membrane Permeable-Phenotype (%),[8],1%
same,Population Mitotic Cells (%),[8],12%
same,Population Normal (%),[8],99%
same,Population Pyknosed Nuclei (%),[8],7%
same,Total Cell Count,[8],111
same,Population Apoptotic (%),[9],90%
same,Population Fragmented Nuclei (%),[9],17%
same,Population Healthy Nuclei (%),[9],70%
same,Population Hoechst High Intensity Objects (%),[9],2%
same,Population Membrane Permeable-Phenotype (%),[9],5%
same,Population Mitochondria Different-Phenotype (%),[9],3%
same,Population Mitotic Cells (%),[9],9%
same,Population Normal (%),[9],97%
same,Population Pyknosed Nuclei (%),[9],11%
same,Population Tubulin-Different-Phenotype (%),[9],4%
same,Total Cell Count,[9],363
same,Population Apoptotic (%),[10],89%
same,Population Fragmented Nuclei (%),[10],14%
same,Population Healthy Nuclei (%),[10],73%
same,Population Membrane Permeable-Phenotype (%),[10],7%
same,Population Mitochondria Different-Phenotype (%),[10],4%
same,Population Mitotic Cells (%),[10],10%
same,Population Tubulin-Different-Phenotype (%),[10],3%
same,Total Cell Count,[10],172
same,Population Apoptotic (%),[11],85%
same,Population Fragmented Nuclei (%),[11],18%
same,Population Healthy Nuclei (%),[11],66%
same,Population Hoechst High Intensity Objects (%),[11],2%
same,Population Membrane Permeable-Phenotype (%),[11],7%
same,Population Mitochondria Different-Phenotype (%),[11],3%
same,Population Mitotic Cells (%),[11],14%
same,Population Normal (%),[11],97%
same,Population Pyknosed Nuclei (%),[11],14%
same,Population Tubulin-Different-Phenotype (%),[11],5%
same,Total Cell Count,[11],338
same,Population Apoptotic (%),[12],100%
same,Population Fragmented Nuclei (%),[12],14%
same,Population Healthy Nuclei (%),[12],76%
same,Population Hoechst High Intensity Objects (%),[12],1%
same,Population Membrane Permeable-Phenotype (%),[12],2%
same,Population Mitochondria Different-Phenotype (%),[12],2%
same,Population Mitotic Cells (%),[12],0%
same,Population Normal (%),[12],98%
same,Population Pyknosed Nuclei (%),[12],8%
same,Population Tubulin-Different-Phenotype (%),[12],2%
same,Total Cell Count,[12],179

# — ChEMBL document CHEMBL5058577, “EUbOPEN Chemogenomics Library 2 (Multiplex)” (2022)
